Key:
human CatL [1] = molecular target: T1, human CatL (Homo sapiens, UniProt P07711); assay: Single-concentration protease screen against human CatL; type: biochemical; settings: for follow-up screen against CatL: 13 nM
[2] = molecular target: Recombinant human TMPRSS2 (Homo sapiens, UniProt O15393); assay: TMPRSS2 protease activity assay; type: biochemical; settings: up to 50 μM (final concentration)
SARS-CoV-2 [3] = type: cell-based
human CatL [4] = molecular target: T1, human CatL; assay: kinact/KI^app determination, recombinant human CatL; type: biochemical; settings: for selectivity for CatL over CatB (kinact/KI^app): human CatL vs human CatB; for kinact/KI: read-out: kinact/KI^app
How it was run: (§1)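 Test compound 555.56–0.01 nM, quadruplicate wells. Product formation rates taken at 6 min intervals over 1 h, normalised to DMSO controls. kobs from inactivation curves; kinact and KIapp by nonlinear regression of kobs = kinact[I]/(KIapp+[I]); ratio then calculated.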

Human CatB = Human CatB (Homo sapiens, UniProt P07858); assay: kinact/KI^app determination, recombinant human CatB; type: biochemical; settings: for kinact/KI: read-out: kinact/KI^app
How it was run: as §1

SARS-CoV-2 [5] = type: cell-based; settings: MRC-5/ACE2/TMPRSS2 cells
SARS-CoV-2 [6] = type: cell-based; settings: 24 h
SARS-CoV-2 PLpro = SARS-CoV-2 PLpro (Severe acute respiratory syndrome coronavirus 2, UniProt P0DTD1); assay: Single-concentration protease screen against SARS-CoV-2 PLpro; type: biochemical; settings: 10 μM
SARS-CoV-2 Mpro = SARS-CoV-2 Mpro (Severe acute respiratory syndrome coronavirus 2, UniProt P0DTD1); assay: Single-concentration protease screen against SARS-CoV-2 Mpro; type: biochemical; settings: 10 μM
[7] = molecular target: VeroE6 lysates (CatL activity) (Chlorocebus aethiops, UniProt Q9GKL8); assay: Protease activity in VeroE6 cell lysates using Z-Phe-Arg-AMC; type: biochemical, monkey; settings: for inhibition of Z-Phe-Arg-AMC cleaving activity in VeroE6 lysates: 20 μM; for inactivation of CatL in VeroE6 lysates: 10 μM
Chain of VeroE6 lysates (CatL activity) (Q9GKL8 114-333): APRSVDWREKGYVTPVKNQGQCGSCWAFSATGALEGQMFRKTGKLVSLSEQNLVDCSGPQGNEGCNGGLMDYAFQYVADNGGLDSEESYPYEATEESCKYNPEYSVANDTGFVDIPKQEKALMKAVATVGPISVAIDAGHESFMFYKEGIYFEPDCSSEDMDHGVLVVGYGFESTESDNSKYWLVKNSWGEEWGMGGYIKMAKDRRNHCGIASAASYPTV

Mouse CatL (mCatL) = Mouse CatL (mCatL) (Mus musculus, UniProt P06797); assay: kinact/KI^app determination, mouse CatL; type: biochemical; settings: for kinact/KI: read-out: kinact/KI^app
Chain of Mouse CatL (mCatL) (P06797 114-334): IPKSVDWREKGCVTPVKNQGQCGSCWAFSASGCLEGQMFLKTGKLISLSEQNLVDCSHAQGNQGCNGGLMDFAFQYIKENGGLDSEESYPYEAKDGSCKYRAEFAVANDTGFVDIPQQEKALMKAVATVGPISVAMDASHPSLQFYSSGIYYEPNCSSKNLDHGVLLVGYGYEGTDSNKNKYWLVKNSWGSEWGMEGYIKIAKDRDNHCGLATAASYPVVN
How it was run: as §1

SARS-CoV-2 [8] = assay: SARS-CoV-2-induced CPE in A549/ACE2 cells, inverted microscope; type: cell-based; settings: 96 h
Recombinant human furin = Recombinant human furin (Homo sapiens, UniProt P09958); type: biochemical; settings: up to 50 μM (final concentration)
Chain of Recombinant human furin (P09958 108-794): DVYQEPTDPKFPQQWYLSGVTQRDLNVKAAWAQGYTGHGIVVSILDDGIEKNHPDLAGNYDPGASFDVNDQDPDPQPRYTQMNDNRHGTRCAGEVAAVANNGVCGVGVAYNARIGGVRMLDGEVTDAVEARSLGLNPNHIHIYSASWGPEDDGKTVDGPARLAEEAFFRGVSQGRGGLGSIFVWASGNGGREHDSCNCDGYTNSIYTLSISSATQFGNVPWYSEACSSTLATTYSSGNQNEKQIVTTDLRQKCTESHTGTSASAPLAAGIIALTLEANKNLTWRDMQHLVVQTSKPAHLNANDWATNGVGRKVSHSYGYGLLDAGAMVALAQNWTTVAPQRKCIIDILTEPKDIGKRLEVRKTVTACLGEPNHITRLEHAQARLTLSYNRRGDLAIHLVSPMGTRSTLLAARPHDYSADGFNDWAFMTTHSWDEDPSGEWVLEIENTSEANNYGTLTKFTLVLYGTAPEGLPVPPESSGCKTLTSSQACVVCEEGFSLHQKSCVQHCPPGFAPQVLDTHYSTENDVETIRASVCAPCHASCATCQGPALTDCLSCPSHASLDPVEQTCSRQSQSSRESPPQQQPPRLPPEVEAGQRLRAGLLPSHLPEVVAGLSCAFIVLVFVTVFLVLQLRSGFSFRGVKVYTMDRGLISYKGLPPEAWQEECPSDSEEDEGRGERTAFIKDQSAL

[9] = tested on: A549 lysates (CatL/CatB activity); assay: Protease activity in A549 cell lysates using Z-Phe-Arg-AMC; type: biochemical, human; settings: for inhibition of Z-Phe-Arg-AMC cleaving activity in A549 cell extracts: 20 μM; for inactivation of CatL in A549 lysates: 10 μM
How it was run: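 A549 cells lysed by sonication in 50 mM MES pH 6.0 with 100 μM AEBSF, 1 μM pepstatin A, 1 mM EDTA and 1 mM DTT; protein measured by BCA. Equal volume of 50 μM Z-Phe-Arg-AMC then added; activity normalised to 0.2% DMSO wells.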

SARS-CoV-2 [10] = assay: microbe, parasite or virus in culture; type: cell-based

T1 sequence (P07711 114-333): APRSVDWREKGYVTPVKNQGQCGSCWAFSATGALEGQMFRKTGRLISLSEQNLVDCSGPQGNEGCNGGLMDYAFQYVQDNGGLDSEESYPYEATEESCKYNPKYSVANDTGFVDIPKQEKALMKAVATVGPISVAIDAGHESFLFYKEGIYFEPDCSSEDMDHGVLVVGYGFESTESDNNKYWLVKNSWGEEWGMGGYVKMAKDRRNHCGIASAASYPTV
Chain of Recombinant human TMPRSS2 (O15393 whole entry): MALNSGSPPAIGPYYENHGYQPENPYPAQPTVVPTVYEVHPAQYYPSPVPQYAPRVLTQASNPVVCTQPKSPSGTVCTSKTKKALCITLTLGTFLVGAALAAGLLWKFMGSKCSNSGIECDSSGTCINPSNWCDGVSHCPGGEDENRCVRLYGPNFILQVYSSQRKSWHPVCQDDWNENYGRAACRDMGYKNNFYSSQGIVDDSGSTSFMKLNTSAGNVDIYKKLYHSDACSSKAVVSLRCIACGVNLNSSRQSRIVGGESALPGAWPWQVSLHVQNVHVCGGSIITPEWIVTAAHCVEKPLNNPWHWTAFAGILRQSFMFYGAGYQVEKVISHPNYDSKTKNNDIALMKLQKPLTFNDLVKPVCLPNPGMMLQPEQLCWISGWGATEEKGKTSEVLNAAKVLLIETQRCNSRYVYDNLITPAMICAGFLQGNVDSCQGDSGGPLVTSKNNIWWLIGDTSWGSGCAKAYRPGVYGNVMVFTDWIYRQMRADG

| SMILES | follow-up screen against CatL (human CatL [1]) | kinact (human CatL [4]) [s⁻¹] | kinact/KI (human CatL [4]) [M⁻¹ s⁻¹] | kinact (Human CatB) [s⁻¹] | kinact/KI (Human CatB) [M⁻¹ s⁻¹] | kinact (Mouse CatL (mCatL)) [s⁻¹] | kinact/KI (Mouse CatL (mCatL)) [M⁻¹ s⁻¹] | lowest concentration completely preventing virus-induced CPE (SARS-CoV-2 [8]) [nM] | also measured |
| --- | --- | --- | --- | --- | --- | --- | --- | --- | --- |
| CC[C@H](C)[C@@H](C(=O)O[C@@H](CC(C)C)C(=O)N[C@@H](CC(C)C)C(=O)N[C@@H](C)/C=C/C(=O)N1C(=O)C=C(OC)[C@@H]1CC(C)C)N(C)C [compound 3] | most potent inhibitors | – | – | – | – | – | – | – | – |
| CC[C@H](C)[C@@H](C(=O)O[C@@H](CC(C)C)C(=O)N[C@@H](CC(C)C)C(=O)N[C@@H](C)/C=C/C(=O)N1C(=O)C=C(OC)[C@@H]1C)N(C)C [compound 1, gallinamide A] | most potent inhibitors | 0.00475 | 598000 | 0.000627 | 5350 | 0.00569 | 1.07e+06 | 625 | inhibition of TMPRSS2 activity [2]: did not inhibit; inhibitory effect on infection by time of addition (SARS-CoV-2 [3]): maximum when 1 was added prior to or at the time of entry; selectivity for CatL over CatB (kinact/KI^app) (human CatL [4]): 112 fold; concentration completely neutralizing SARS-CoV-2 entry (SARS-CoV-2 [5]): 32 nM; antiviral activity in HEK293-ACE2-TMPRSS2 cells (SARS-CoV-2 [6]): substantially reduced; inhibition of PLpro (SARS-CoV-2 PLpro): no inhibition; inhibition of Mpro (SARS-CoV-2 Mpro): no inhibition; inhibition of Z-Phe-Arg-AMC cleaving activity in VeroE6 lysates [7]: completely inhibited; CatL activity after incubation with compound (human CatL [1]; 10 μM): completely inhibited; inhibition of furin activity (Recombinant human furin): did not inhibit; inhibition of Z-Phe-Arg-AMC cleaving activity in A549 cell extracts [9]: inhibited |
| COC1=CC(=O)N(C(=O)/C=C/[C@H](C)NC(=O)[C@H](CC(C)C)NC(=O)[C@H](CC(C)C)NC(=O)C2CCN(C)CC2)[C@H]1Cc1c[nH]c2ccccc12 [compound 20] | most potent inhibitors | 0.00834 | 290000 | 0.017 | 19900 | 0.00319 | 806000 | – | inactivation of CatL in VeroE6 lysates [7]: complete inactivation; inactivation of CatL in A549 lysates [9]: complete inactivation |
| COC1=CC(=O)N(C(=O)/C=C/[C@H](C)NC(=O)[C@H](CCc2ccccc2)NC(=O)[C@H](CC2CCCCC2)NC(=O)[C@H](C(C)C)N(C)C)[C@H]1Cc1c[nH]c2ccccc12 [compound 19] | most potent inhibitors | 0.00587 | 189000 | 0.00335 | 9650 | 0.00224 | 136000 | 310 | concentration completely neutralizing SARS-CoV-2 entry (SARS-CoV-2 [5]): 32 nM |
| COC1=CC(=O)N(C(=O)/C=C/[C@H](CCc2ccccc2)NC(=O)[C@H](CC(C)C)NC(=O)[C@H](CC(C)C)NC(=O)[C@H](C(C)C)N(C)C)[C@H]1Cc1c[nH]c2ccccc12 [compound 23] | most potent inhibitors | 0.00985 | 835000 | 0.00189 | 7940 | 0.0096 | 2.31e+06 | 310 | fold more potent than parent natural product 1, based on kinact/KI^app (human CatL [4]; human CatL): 1.4 fold |
| CCCNC(=O)[C@H]1O[C@@H]1C(=O)N[C@H](C(=O)N1CCC[C@H]1C(=O)O)[C@@H](C)CC [CA-074, reference compound] | – | – | – | – | – | – | – | – | inhibition of Z-Phe-Arg-AMC cleaving activity in VeroE6 lysates [7]: no inhibitory activity; inhibition of Z-Phe-Arg-AMC cleaving activity in A549 cell extracts [9]: most of the activity was also sensitive |
| COC1=CC(=O)N(C(=O)/C=C/[C@H](C)NC(=O)[C@H](CC(C)C)NC(=O)[C@H](CC2CCCCC2)NC(=O)C2CCN(C)CC2)[C@H]1Cc1c[nH]c2ccccc12 [compound 17] | most potent inhibitors | 0.00347 | 193000 | 0.0209 | 24300 | 0.00856 | 292000 | – | selectivity for CatL over CatB (kinact/KI^app) (human CatL [4]): 8 fold; inactivation of CatL in VeroE6 lysates [7]: complete inactivation; EC50 (SARS-CoV-2 [10]; Severe acute respiratory syndrome coronavirus 2, Vero C1008, 72 h, read-out: EC50 SARS-CoV-2, VeroE6 cells, 72 h, mean ± SD of 3–4 independent biological replicates): > 5 µM; inactivation of CatL in A549 lysates [9]: complete inactivation |
| CS(=O)(=O)O.CS(=O)(=O)O.N=C(N)Nc1ccc(C(=O)Oc2ccc3cc(C(=N)N)ccc3c2)cc1 [nafamostat mesylate, reference compound] | – | – | – | – | – | – | – | – | concentration of neutralization of infection (SARS-CoV-2 [5]): 4 µM; antiviral activity in HEK293-ACE2-TMPRSS2 cells (SARS-CoV-2 [6]): potent antiviral activity; antiviral activity on VeroE6 cells (SARS-CoV-2 [10]): not effective; antiviral activity on VeroE6 cells (SARS-CoV-2 [10]; listed as Nafamostat mesylate): did not exhibit notable antiviral activity |
